Source: ChEMBL document CHEMBL4373659, “Synthetic studies on the reverse antibiotic natural products, the nybomycins” (2019)
Calls of active or inactive are those of the source. No cut-off for these calls is given here.

Legend:
[1] = tested on: Staphylococcus aureus; assay: Antibacterial activity against fluoroquinolone resistant Staphylococcus aureus USA300 JE2 assessed as zone of inhibition at 10 mmol after 24 hrs Kirby-Bauer disc diffusion method; assay type: functional
Method in brief: (§1)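 Compounds dissolved in CHCl3 as 1 mmol or 10 mmol solutions; 20 µL loaded per sterile 6 mm paper disc and dried 30 min at 37 °C; 7 discs per concentration. Single colony grown in Mueller-Hinton broth with aeration for 6 h at 37 °C, diluted in PBS to 0.5 McFarland, then swabbed in three directions onto Mueller-Hinton agar. Discs applied; incubated 24 h at 37 °C.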

[2] = tested on: Staphylococcus aureus; assay: Antibacterial activity against fluoroquinolone sensitive Staphylococcus aureus SH1000 assessed as zone of inhibition at 10 mmol after 24 hrs Kirby-Bauer disc diffusion method; assay type: functional
Method in brief: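 Discs: 6 mm autoclaved paper discs each loaded with 20 μL of compound in CHCl3 (1 or 10 mmol solutions), dried 30 min at 37 °C; 7 discs per compound per level. Inoculum: single colony grown 6 h at 37 °C with aeration in Mueller-Hinton broth, diluted with PBS to 0.5 McFarland, swabbed three directions onto Mueller-Hinton agar. Plates incubated 24 h at 37 °C.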

[3] = tested on: Staphylococcus aureus; assay: Antibacterial activity against fluoroquinolone resistant Staphylococcus aureus USA300 JE2 assessed as zone of inhibition at 1 mmol after 24 hrs Kirby-Bauer disc diffusion method; assay type: functional; method in brief: as §1
[4] = tested on: Staphylococcus aureus; assay: Antibacterial activity against fluoroquinolone sensitive Staphylococcus aureus SH1000 assessed as zone of inhibition at 1 mmol after 24 hrs Kirby-Bauer disc diffusion method; assay type: functional; method in brief: as §1
[5] = tested on: Staphylococcus aureus; assay: Antibacterial activity against fluoroquinolone sensitive Staphylococcus aureus SH1000 at 32 mmol after 24 hrs Kirby-Bauer disc diffusion method; assay type: functional, organism-based
[6] = tested on: Staphylococcus aureus; assay: Antibacterial activity against fluoroquinolone resistant Staphylococcus aureus USA300 JE2 at 32 mmol after 24 hrs Kirby-Bauer disc diffusion method; assay type: functional, organism-based

Row | Structure (SMILES) | inhibition zone (IZ) [1] [cm] | inhibition zone (IZ) [2] [cm] | inhibition zone (IZ) [3] [cm] | inhibition zone (IZ) [4] [cm] | Activity [5] | Activity [6]
1 | CCOc1cc(C)c2cc3c(C)cc(=O)n4c3c(c2n1)OCC4 | 1 | 0 | 0 | 0 | – | –
2 | CCOc1cc(C)c2cc3c(C)cc(=O)n4c3c(c2n1)OC4 | 0 | 0 | 0 | 0 | inactive | inactive
3 | CCn1c(=O)cc(C)c2cc3c(C)cc(=O)n4c3c(c21)OCCC4 | 2.7 | 2.3 | 0 | 0 | – | –
4 | CCn1c(=O)cc(C)c2cc3c(C)cc(=O)n4c3c(c21)OCC4 | 3.2 | 2.2 | 1.8 | 0 | – | –
5 | CCOc1cc(C)c2cc3c(C)cc(=O)n4c3c(c2n1)OCCC4 | 0 | 0 | 0 | 0 | – | –
6 | CCn1c(=O)cc(C)c2cc3c(C)cc(=O)n4c3c(c21)OC4 | 2.9 | 1.8 | 1.4 | 0 | – | –
7 | O=C(O)c1cn(C2CC2)c2cc(N3CCNCC3)c(F)cc2c1=O [CIPROFLOXACIN] | 1.2 | 3.1 | 0 | 1.8 | – | –
